For data set [1], the target named is T1, Nuclear factor erythroid 2-related factor 2 (Rattus norvegicus) (UniProt O54968).
T1 sequence (whole entry): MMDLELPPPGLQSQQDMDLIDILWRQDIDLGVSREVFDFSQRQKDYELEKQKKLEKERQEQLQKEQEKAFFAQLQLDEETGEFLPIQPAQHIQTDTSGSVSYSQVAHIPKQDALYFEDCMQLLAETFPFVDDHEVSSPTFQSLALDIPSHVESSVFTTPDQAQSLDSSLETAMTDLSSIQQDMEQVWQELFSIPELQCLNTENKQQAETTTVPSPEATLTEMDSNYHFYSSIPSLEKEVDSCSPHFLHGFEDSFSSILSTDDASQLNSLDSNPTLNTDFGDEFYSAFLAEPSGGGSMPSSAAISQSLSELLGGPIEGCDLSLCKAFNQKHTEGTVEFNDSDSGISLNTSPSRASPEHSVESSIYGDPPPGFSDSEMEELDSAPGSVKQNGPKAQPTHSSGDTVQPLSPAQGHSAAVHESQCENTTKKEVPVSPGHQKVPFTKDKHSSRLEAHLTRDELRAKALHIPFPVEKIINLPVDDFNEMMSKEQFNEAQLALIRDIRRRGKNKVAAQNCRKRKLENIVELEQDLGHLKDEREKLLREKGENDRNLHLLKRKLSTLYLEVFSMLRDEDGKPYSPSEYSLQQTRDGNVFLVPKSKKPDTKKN
Nature of the data set: Activation of Nrf2 in rat H9c2 cells assessed as induction of Nrf2 nuclear translocation incubated for 24 hrs followed by H2O2 stimulation and measured after 2 hrs by Western blot analysis. Format: cell-based. Background: In western blotting, separated proteins are transferred to a membrane and probed.

Data set [2] concerns the target T1, Nuclear factor erythroid 2-related factor 2 (Rattus norvegicus). The data set is described as follows: Activation of Nrf2 in rat H9c2 cells assessed as upregulation of NQO1 at 10 uM incubated for 24 hrs followed by H2O2 stimulation and measured after 2 hrs by Western blot analysis. The data set is classed as cell-based.
Data set [3] concerns H9c2. The data set is described as follows: Cardioprotective activity against rat H9c2 cells assessed as reduction in H2O2-induced cell death at 20 uM incubated for 24 hrs followed by H2O2 stimulation and measured after 2 hrs by MTT assay. The data set is classed as functional, cell-based. The method in brief:
(§1)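 Serum-starved H9c2 cells in DMEM/F12 with 10% FBS were seeded at 5×10^3 cells/well and attached overnight. They were pretreated 24 h with compound at 2.5, 5, 10 or 20 µM, then exposed to 250 µM H2O2 for 2 h. MTT (4 mg/mL) ran 4 h at 37 °C, formazan was dissolved in DMSO, and OD was read at 490 nm. Viability is % of untreated control, from three independent experiments, mean ± SD.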
For orientation: Tetrazolium dyes change colour on reduction, which living cells bring about.

Data set [4] addresses T1, Nuclear factor erythroid 2-related factor 2 (Rattus norvegicus). The data set is described as follows: Activation of Nrf2 in rat H9c2 cells assessed as induction of Nrf2 nuclear translocation at 10 uM incubated for 24 hrs followed by H2O2 stimulation and measured after 2 hrs by Western blot analysis. The data set is classed as cell-based.
In data set [5] the test system is H9c2. The data set is described as follows: Cardioprotective activity against rat H9c2 cells assessed as reduction in H2O2-induced cell death at 10 uM incubated for 24 hrs followed by H2O2 stimulation and measured after 2 hrs by MTT assay. The data set is classed as functional, cell-based. Summed up: as §1
Data set [6] deals with H9c2. The data set is described as follows: Cardioprotective activity against rat H9c2 cells assessed as reduction in H2O2-induced LDH release at 20 uM incubated for 24 hrs followed by H2O2 stimulation and measured after 2 hrs by LDH release assay. Format: functional, cell-based. Summed up: (§2)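 Cells were cultured in DMEM/F12 with 10% FBS and serum-starved, then pre-incubated 24 h with compound at 10 or 20 µM before 2 h with 250 µM H2O2. LDH release rate was measured with a cytotoxicity detection kit by absorbance at 490 nm. Three independent experiments, mean ± SD, one-way ANOVA with Tukey test.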

Data set [7] deals with T1, Nuclear factor erythroid 2-related factor 2 (Rattus norvegicus). Nature of the data set: Activation of Nrf2 in rat H9c2 cells assessed as upregulation of HO1 at 10 uM incubated for 24 hrs followed by H2O2 stimulation and measured after 2 hrs by Western blot analysis. The data set is classed as cell-based.
The subject of data set [8] is H9c2. The data set is described as follows: Cardioprotective activity against rat H9c2 cells assessed as reduction in H2O2-induced cell death at 5 uM incubated for 24 hrs followed by H2O2 stimulation and measured after 2 hrs by MTT assay. Format: functional, cell-based. The method in brief:
as §1

For data set [9], the system named is H9c2. The data set is described as follows: Increase in H2O2-induced Nrf2 expression in rat H9c2 cells at 20 uM incubated for 24 hrs followed by H2O2 stimulation and measured after 2 hrs by Western blot analysis. The data set is classed as functional, cell-based. The method in brief:
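Pretreatment was 20 µM for 24 h, then 250 µM H2O2 for 2 h. Cytoplasmic and nuclear fractions were extracted for Western blot: 5% milk/TBS-0.1% Tween blocking 2 h, primary antibodies overnight at 4 °C, HRP anti-rabbit secondary (1:5000) 2 h. Signals were normalised to Lamin B1 (nuclear) or GAPDH (cytoplasmic), n=3, mean ± SD.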

For data set [10], the system named is H9c2. Nature of the data set: Inhibition of H2O2-induced ROS accumulation in rat H9c2 cells at 10 uM incubated for 24 hrs followed by H2O2 stimulation and measured after 2 hrs by DHE staining based fluorescence microscopy. Format: functional, cell-based. The method in brief: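 H9c2 cells at 2.5×10^5 cells/well attached overnight, were preincubated 24 h with 10 µM, then given H2O2 (250 µM) for 2 h. Dihydroethidium (5 µM) was loaded for 30 min at 37 °C. Ethidium fluorescence (ex 488/em […] nm) was imaged by fluorescence microscopy at 200×.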

Data set [11] has as its system H9c2. Nature of the data set: Cardioprotective activity against rat H9c2 cells assessed as reduction in H2O2-induced cell death at 2.5 uM incubated for 24 hrs followed by H2O2 stimulation and measured after 2 hrs by MTT assay. The data set is classed as functional, cell-based. The method in brief: as §1
Data set [12] relates to H9c2. Nature of the data set: Cytotoxicity against rat H9c2 cells assessed as reduction in cell viability at 0.1 to 100 uM incubated for 24 hrs by MTT assay. Format: cell-based. The settings on record: h9c2, 24 h. The method in brief: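 H9c2 cells were seeded at 5×10^3 cells/well, attached overnight and given compound at 0.1, 1, 10 or 100 µM for 24 h, with 0.01% DMSO medium as control. Compounds were DMSO stocks diluted in medium. MTT (4 mg/mL, 4 h, 37 °C) was read at OD 490 nm after DMSO solubilisation. Viability is % of control, from three experiments.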

The target in data set [13] is T1, Nuclear factor erythroid 2-related factor 2 (Rattus norvegicus). Nature of the data set: Activation of Nrf2 in rat H9c2 cells assessed as upregulation of HO1 incubated for 24 hrs followed by H2O2 stimulation and measured after 2 hrs by Western blot analysis. The data set is classed as cell-based.
For data set [14] the target is unchanged. Nature of the data set: Activation of Nrf2 in rat H9c2 cells assessed as upregulation of NQO1 incubated for 24 hrs followed by H2O2 stimulation and measured after 2 hrs by Western blot analysis. The data set is classed as cell-based.
Data set [15] has as its system H9c2. Nature of the data set: Cardioprotective activity against rat H9c2 cells assessed as reduction in H2O2-induced LDH release at 10 uM incubated for 24 hrs followed by H2O2 stimulation and measured after 2 hrs by LDH release assay. Format: functional, cell-based. Summed up: as §2
A general note: LDH in the medium is a marker of cell lysis.

Among the data in ChEMBL document CHEMBL4312000, “Discovery of coumarin-derived imino sulfonates as a novel class of potential cardioprotective agents” (Eur J Med Chem, 2019) are Activity and inhibition values, retold here.

Calls of active or inactive are those of the source. No cut-off for these calls is given here.

For `O=S1(=O)N=Cc2ccc(Cl)cc2O1`, the Activity entry in data set [1] is “Dose-dependent effect”; with H9c2 [12], “Non-Toxic”; in data set [13], “Dose-dependent effect”; in data set [14] it was “Dose-dependent effect”. Moreover, the result (in data set [2]; in the data set with H9c2 [3]; in [4]; in the data set with H9c2 [5]; in the data set on H9c2 [6]; in data set [7]) was Active. The result in the data set on H9c2 [8], in the data set on H9c2 [9] and in the data set on H9c2 [15] was Active. In addition, the inhibition entry in the data set with H9c2 [10] was “Active”. In the data set with H9c2 [11], the result was inactive.

Consider `Cc1ccc2c(c1)OS(=O)(=O)N=C2`, for which, in the data set on H9c2 [3], the outcome was Active.

In the case of `O=S1(=O)N=Cc2cccc(F)c2O1`, the outcome in the data set on H9c2 [3] was Active.

As for `COc1ccc2c(c1)OS(=O)(=O)N=C2`, the outcome with H9c2 [3] was Active.

Regarding `CC(C)(C)c1cccc2c1OS(=O)(=O)N=C2`, in the data set on H9c2 [3], the result was inactive.

As for `O=S1(=O)N=Cc2c(ccc3ccccc23)O1`, the outcome in the data set on H9c2 [3] was Active.

In the case of `Cc1ccc2c(c1)C=NS(=O)(=O)O2`, in the data set on H9c2 [3], the result was Active.

As to `O=S1(=O)N=Cc2ccccc2O1`, the result in the data set on H9c2 [3] was Active.

Regarding `O=S1(=O)N=Cc2cc(Cl)ccc2O1`, the outcome in the data set on H9c2 [3] was Active.

With `O=S1(=O)N=Cc2cc(Br)ccc2O1`, the result in the data set with H9c2 [3], in the data set with H9c2 [5] and in the data set on H9c2 [6] was Active. Besides, the outcome in the data set on H9c2 [11] and with H9c2 [15] was inactive. In addition, in the data set on H9c2 [12], the Activity result is “Non-Toxic”.

Turning to `O=S1(=O)N=Cc2cccc(Cl)c2O1`, in the data set on H9c2 [3], the result was Active.

`O=S1(=O)N=Cc2c(F)cccc2O1`: the result in the data set with H9c2 [3] was Active.

`COc1cccc2c1OS(=O)(=O)N=C2`: the result in the data set with H9c2 [3] was Active.

Regarding `CCN(CC)c1ccc2c(c1)OS(=O)(=O)N=C2`, in the data set on H9c2 [3], the result was Active.

Consider `O=S1(=O)N=Cc2ccc(F)cc2O1`, for which the outcome with H9c2 [3], with H9c2 [5] and in the data set with H9c2 [6] was Active. Also, the outcome in the data set on H9c2 [11] and with H9c2 [15] was inactive. For the same compound, the Activity result in the data set with H9c2 [12] was “Non-Toxic”.

As to `COc1ccc2c(c1)C=NS(=O)(=O)O2`, the result with H9c2 [3] was Active.

On to `O=c1cc(-c2ccc(O)c(O)c2)oc2cc(O)cc(O)c12`, for which the outcome (in data set [2]; in the data set on H9c2 [3]; in [4]; with H9c2 [5]; in data set [7]) was Active. Also, the outcome in the data set on H9c2 [11] was inactive.
